Values after ≈ are worked out from the molar mass of the structure shown.
Tests used:
Assay type in all cases: functional
[1] = test system: Clavispora lusitaniae; assay: Antifungal activity against fcy1(1-26)-deficient Candida lusitaniae by microdilution method
Method in brief: (§1)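 CLSI broth microdilution using twofold dilutions in RPMI 1640 with about 10³ cells/ml, incubated 48 h at 35°C. Final ranges were 0.5–256 μg/ml flucytosine and 0.25–128 μg/ml fluconazole. Cross-resistance was tested with a flucytosine gradient at constant fluconazole (8 or 16 μg/ml). MIC was read by automated plate reader as the lowest concentration giving 50% growth inhibition versus the drug-free control.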

[2] = test system: Clavispora lusitaniae; assay: Antifungal activity against Candida lusitaniae CL38-5 expressing URA3 gene by microdilution method; method in brief: as §1
[3] = test system: Clavispora lusitaniae; assay: Antifungal activity against REPF URA3 fcy1-deficient Candida lusitaniae by microdilution method; method in brief: as §1
[4] = test system: Clavispora lusitaniae; assay: Antifungal activity against Candida lusitaniae CL48 by microdilution method; method in brief: as §1
[5] = test system: Clavispora lusitaniae; assay: Antifungal activity against Candida lusitaniae CL32 by microdilution method; method in brief: as §1
[6] = test system: Clavispora lusitaniae; assay: Antifungal activity against Candida lusitaniae CL128 by microdilution method; method in brief: as §1
[7] = test system: Clavispora lusitaniae; assay: Antifungal activity against Candida lusitaniae 42720 by microdilution method; method in brief: as §1
[8] = test system: Clavispora lusitaniae; assay: Antifungal activity against fcy1(1-119)-deficient Candida lusitaniae by microdilution method; method in brief: as §1
[9] = test system: Clavispora lusitaniae; assay: Antifungal activity against Candida lusitaniae 6936 by microdilution method; method in brief: as §1
[10] = test system: Clavispora lusitaniae; assay: Antifungal activity against Candida lusitaniae CL38-5 expressing FCY2 gene by microdilution method; method in brief: as §1
[11] = test system: Clavispora lusitaniae; assay: Antifungal activity against Candida lusitaniae CL38 by microdilution method; method in brief: as §1
[12] = test system: Clavispora lusitaniae; assay: Antifungal activity against Candida lusitaniae CL29 by microdilution method; method in brief: as §1
[13] = test system: Clavispora lusitaniae; assay: Antifungal activity against fcy1-deficient Candida lusitaniae by microdilution method; method in brief: as §1
[14] = test system: Clavispora lusitaniae; assay: Antifungal activity against Candida lusitaniae CL174 by microdilution method; method in brief: as §1
[15] = test system: Clavispora lusitaniae; assay: Antifungal activity against Candida lusitaniae CL38-5 expressing FCY21 gene by microdilution method; method in brief: as §1
[16] = test system: Clavispora lusitaniae; assay: Antifungal activity against Candida lusitaniae CL119 by microdilution method; method in brief: as §1
[17] = test system: Clavispora lusitaniae; assay: Antifungal activity against Candida lusitaniae CL31 by microdilution method; method in brief: as §1
[18] = test system: Clavispora lusitaniae; assay: Antifungal activity against Candida lusitaniae CL42 by microdilution method; method in brief: as §1
[19] = test system: Clavispora lusitaniae; assay: Antifungal activity against Candida lusitaniae CL216 by microdilution method; method in brief: as §1
[20] = test system: Clavispora lusitaniae; assay: Antifungal activity against Candida lusitaniae CL26 by microdilution method; method in brief: as §1

| Compound | MIC [1] [µg/mL] | MIC [2] [µg/mL] | MIC [3] [µg/mL] | MIC [4] [µg/mL] | MIC [5] [µg/mL] | MIC [6] [µg/mL] | MIC [7] [µg/mL] | MIC [8] [µg/mL] | MIC [9] [µg/mL] | MIC [10] [µg/mL] | MIC [11] [µg/mL] | MIC [12] [µg/mL] | MIC [13] [µg/mL] | MIC [14] [µg/mL] | MIC [15] [µg/mL] | MIC [16] [µg/mL] | MIC [17] [µg/mL] | MIC [18] [µg/mL] | MIC [19] [µg/mL] | MIC [20] [µg/mL] |
| --- | --- | --- | --- | --- | --- | --- | --- | --- | --- | --- | --- | --- | --- | --- | --- | --- | --- | --- | --- | --- |
| Nc1nc(=O)[nH]cc1F [FLUCYTOSINE] | 128 (≈ 992 µM) | 32 (≈ 248 µM) | ≤ 0.5 | 32 (≈ 248 µM) | 128 (≈ 992 µM) | 32 (≈ 248 µM) | ≤ 0.5 | 128 (≈ 992 µM) | ≤ 0.5 | ≤ 0.5 | 32 (≈ 248 µM) | 128 (≈ 992 µM) | 128 (≈ 992 µM) | 64 (≈ 496 µM) | 32 (≈ 248 µM) | 32 (≈ 248 µM) | 32 (≈ 248 µM) | 64 (≈ 496 µM) | 32 (≈ 248 µM) | 64 (≈ 496 µM) |
| OC(Cn1cncn1)(Cn1cncn1)c1ccc(F)cc1F [FLUCONAZOLE] | 2 (≈ 6.53 µM) | 2 (≈ 6.53 µM) | 2 (≈ 6.53 µM) | 2 (≈ 6.53 µM) | ≤ 0.25 | 1 (≈ 3.27 µM) | 2 (≈ 6.53 µM) | 2 (≈ 6.53 µM) | 2 (≈ 6.53 µM) | 2 (≈ 6.53 µM) | 2 (≈ 6.53 µM) | 2 (≈ 6.53 µM) | 2 (≈ 6.53 µM) | 1 (≈ 3.27 µM) | 2 (≈ 6.53 µM) | 1 (≈ 3.27 µM) | 2 (≈ 6.53 µM) | 4 (≈ 13.1 µM) | 1 (≈ 3.27 µM) | ≤ 0.25 |
